Assays:
Type in all cases: functional, cell-based
A549 [1] = assay: Anticancer activity against human A549 cells assessed as inhibition of cell growth after 24 hrs by MTT assay; details: A549, 24 h
Summary of the method: (§1)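 MTT assay at 3,000 cells/well. Cells treated with DMSO or seven concentrations from 0.5 to 50 µM for 24, 48 or 72 h. MTT added 3 h before the end point; formazan dissolved in DMSO and read at 570 and 630 nm. IC50 is the concentration giving 50% growth inhibition. Media: PANC-1, BxPC3 and 1205Lu in DMEM; DU145 and A549 in RPMI 1640; HT29, HCT116 and RKO in McCoy's 5A, all with 10% FBS and pen/strep, at 37 °C and 5% CO2.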

[2] = Anticancer activity against human PANC1 cells assessed as inhibition of cell growth after 72 hrs by MTT assay; details: PANC-1, 72 h; summary of the method: as §1
[3] = Anticancer activity against human DU145 cells assessed as inhibition of cell growth after 72 hrs by MTT assay; details: DU-145, 72 h; summary of the method: as §1
[4] = Anticancer activity against human BxPC3 cells assessed as inhibition of cell growth after 48 hrs by MTT assay; details: BXPC-3, 48 h; summary of the method: as §1
[5] = Anticancer activity against human 1205 Lu cells assessed as inhibition of cell growth after 48 hrs by MTT assay; summary of the method: as §1
[6] = Anticancer activity against human BxPC3 cells assessed as inhibition of cell growth after 72 hrs by MTT assay; details: BXPC-3, 72 h; summary of the method: as §1
[7] = Anticancer activity against human 1205 Lu cells assessed as inhibition of cell growth after 24 hrs by MTT assay; summary of the method: as §1
[8] = Anticancer activity against human BxPC3 cells assessed as inhibition of cell growth after 24 hrs by MTT assay; details: BXPC-3, 24 h; summary of the method: as §1
A549 [9] = assay: Anticancer activity against human A549 cells assessed as inhibition of cell growth after 48 hrs by MTT assay; details: A549, 48 h; summary of the method: as §1
[10] = Anticancer activity against human HCT116 cells assessed as inhibition of cell growth after 72 hrs by MTT assay; details: HCT-116, 72 h; summary of the method: as §1
A549 [11] = assay: Anticancer activity against human A549 cells assessed as inhibition of cell growth after 72 hrs by MTT assay; details: A549, 72 h; summary of the method: as §1
[12] = Anticancer activity against human 1205 Lu cells assessed as inhibition of cell growth after 72 hrs by MTT assay; summary of the method: as §1
[13] = Anticancer activity against human PANC1 cells assessed as inhibition of cell growth after 48 hrs by MTT assay; details: PANC-1, 48 h; summary of the method: as §1
[14] = Anticancer activity against human DU145 cells assessed as inhibition of cell growth after 24 hrs by MTT assay; details: DU-145, 24 h; summary of the method: as §1
[15] = Anticancer activity against human DU145 cells assessed as inhibition of cell growth after 48 hrs by MTT assay; details: DU-145, 48 h; summary of the method: as §1
[16] = Anticancer activity against human HCT116 cells assessed as inhibition of cell growth after 48 hrs by MTT assay; details: HCT-116, 48 h; summary of the method: as §1
[17] = Anticancer activity against human PANC1 cells assessed as inhibition of cell growth after 24 hrs by MTT assay; details: PANC-1, 24 h; summary of the method: as §1
[18] = Anticancer activity against human HCT116 cells assessed as inhibition of cell growth after 24 hrs by MTT assay; details: HCT-116, 24 h; summary of the method: as §1

Structure (SMILES) | IC50 (A549 [1]) [µM] | IC50 (A549 [9]) [µM] | IC50 (A549 [11]) [µM] | IC50 [2] [µM] | IC50 [3] [µM] | IC50 [4] [µM] | IC50 [5] [µM] | IC50 [6] [µM] | IC50 [7] [µM] | IC50 [8] [µM] | IC50 [10] [µM] | IC50 [12] [µM] | IC50 [13] [µM] | IC50 [14] [µM] | IC50 [15] [µM] | IC50 [16] [µM] | IC50 [17] [µM] | IC50 [18] [µM]
N=C(N)[Se]Cc1ccc([N+](=O)[O-])o1 | 22.9 | 10.2 | 9 | 13.6 | 15.6 | 39.4 | 15.7 | 15.6 | 19.1 | 42.9 | 3.8 | 13 | 15.6 | > 50 | > 50 | 3.7 | > 50 | 14.6
N=C(N)SCc1ccc(-n2cccc2)cc1 | > 50 | > 50 | > 50 | 40.6 | 31.7 | > 50 | > 50 | 24.6 | > 50 | > 50 | 31.5 | > 50 | > 50 | > 50 | > 50 | > 50 | > 50 | > 50
N=C(N)[Se]Cc1cc2c(cc1Br)OCO2 | > 50 | > 50 | 36.3 | 16.5 | > 50 | > 50 | > 50 | 36.9 | > 50 | > 50 | 23.9 | 21.8 | 24.7 | > 50 | > 50 | 31.8 | > 50 | > 50
N=C(N)[Se]CN1C(=O)c2ccccc2C1=O | 11.2 | 7.8 | 5.5 | 12.6 | 6.9 | 19.1 | 13.2 | 18.8 | 19 | 19.8 | 15.6 | 9.3 | 15.3 | 18.8 | 14 | 17.9 | 23.5 | 29.2
N=C(N)[Se]Cc1ccc2ccccc2n1 | 39.6 | 15.1 | 8.1 | 9.6 | 7.3 | 17 | 9.9 | 7.8 | 14.4 | 36.6 | 10.6 | 7.1 | 15.9 | 19.6 | 11.6 | 19.6 | 18 | 29.7
Cc1noc(C)c1C[Se]C(=N)N | > 50 | 2.8 | 1.2 | 13.6 | 7.4 | 6.8 | > 50 | 2.4 | > 50 | > 50 | 4.6 | 3.4 | 37.4 | > 50 | 22 | 45 | > 50 | > 50
N=C(N)[Se]Cc1ccc(-n2cccc2)cc1 | 25.3 | 16.3 | 12.8 | > 50 | > 50 | 14.7 | > 50 | 8.3 | > 50 | > 50 | > 50 | > 50 | > 50 | > 50 | > 50 | > 50 | > 50 | > 50
N=C(N)[Se]Cc1c2ccccc2nc2ccccc12 | 34.4 | 14.9 | 6.2 | 9.8 | 12.9 | 10.5 | 16.7 | 8.2 | 13 | 20.4 | 14.4 | 11.6 | 11.6 | 31.8 | 14.9 | 16.7 | 12.1 | 31.8

Further lines, with some results ahead:

IC50 (A549 [1]) [µM] | IC50 (A549 [9]) [µM] | IC50 (A549 [11]) [µM] | Structure (SMILES) | IC50 [2] [µM] | IC50 [3] [µM] | IC50 [4] [µM] | IC50 [5] [µM] | IC50 [6] [µM] | IC50 [7] [µM] | IC50 [8] [µM] | IC50 [10] [µM] | IC50 [12] [µM] | IC50 [13] [µM] | IC50 [14] [µM] | IC50 [15] [µM] | IC50 [16] [µM] | IC50 [17] [µM] | IC50 [18] [µM]
> 50 | > 50 | > 50 | N=C(N)SCc1nc2ccccc2nc1CSC(=N)N | > 50 | > 50 | > 50 | > 50 | > 50 | > 50 | > 50 | > 50 | > 50 | > 50 | > 50 | > 50 | > 50 | > 50 | > 50
> 50 | > 50 | > 50 | Cc1noc(C)c1CSC(=N)N | > 50 | > 50 | > 50 | > 50 | 47.2 | > 50 | > 50 | > 50 | > 50 | > 50 | > 50 | > 50 | > 50 | > 50 | > 50
> 50 | > 50 | > 50 | N=C(N)SCc1ccc([N+](=O)[O-])o1 | > 50 | > 50 | > 50 | > 50 | > 50 | > 50 | > 50 | 7 | > 50 | > 50 | > 50 | > 50 | 30.8 | > 50 | > 50
> 50 | > 50 | > 50 | N=C(N)SCc1ccc2ccccc2n1 | > 50 | 31.6 | 37.3 | > 50 | 25.7 | > 50 | > 50 | 22.9 | 39.2 | > 50 | > 50 | > 50 | 28.5 | > 50 | > 50
> 50 | > 50 | > 50 | N=C(N)SCc1cc2c(cc1Br)OCO2 | 34.3 | > 50 | > 50 | > 50 | 44.3 | > 50 | > 50 | 22.1 | > 50 | 40.5 | > 50 | > 50 | 34.8 | > 50 | > 50
> 50 | > 50 | > 50 | COc1cc2oc(=O)cc(CSC(=N)N)c2cc1OC | > 50 | > 50 | > 50 | > 50 | > 50 | > 50 | > 50 | > 50 | 37.4 | > 50 | > 50 | > 50 | > 50 | > 50 | > 50
> 50 | > 50 | > 50 | N=C(N)SCN1C(=O)c2ccccc2C1=O | > 50 | > 50 | > 50 | > 50 | > 50 | > 50 | > 50 | > 50 | > 50 | > 50 | > 50 | > 50 | > 50 | > 50 | > 50

— ChEMBL document CHEMBL3779798, “Novel seleno- and thio-urea derivatives with potent in vitro activities against several cancer cell lines” (Eur J Med Chem, 2016)
